The values below come from ChEMBL document CHEMBL4052822, “Design and Synthesis of Orally Bioavailable Piperazine Substituted 4(1H)-Quinolones with Potent Antimalarial Activity: Structure-Activity and Structure-Property Relationship Studies” (J Med Chem, 2018).

Activity calls are given as the source filed them. The calls are words filed in the database; no cut-off is given here. Where only a bound is given, the exact number is not on record here.

Broadly, the inhibition in vivo is the relative decrease from the control value, in per cent. Broadly, the solubility is the concentration that dissolves in the medium under given conditions. Lower therefore signals little dissolved substance. The EC50 is the midpoint of the concentration-response curve.

For series [1], the system named is Plasmodium berghei. The series can be described thus: Antimalarial activity against liver stage form of luciferase transfected Plasmodium berghei sporozoites infected in mouse assessed as protection against parasitemia at 50 mg/kg, sc administered 1 hr post infection measured at 44 hrs by bioluminescence method. Format: functional, organism-based. A digest of the protocol:
(§1)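 Mice infected with luciferase-expressing P. berghei sporozoites, five per group. A single dose in PEG 400 was given orally by gavage (25, 50, 100 mg/kg) or subcutaneously (50 mg/kg) 1 h after infection. Infected untreated controls and a primaquine drug control were included. Whole-animal imaging was done 5 min after ip D-luciferin (100 mg/kg) under isoflurane, at 44 h and days 6, 9 and 13. Survival/cure followed to day 30.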

Series [2] concerns Plasmodium berghei. In words: Antimalarial activity against liver stage form of luciferase transfected Plasmodium berghei sporozoites infected in mouse assessed as inhibition of parasitemia at 25 mg/kg administered via oral gavage 1 hr post infection measured on day 9 by bioluminescence method relative to control. Format: functional.
Series [3] has as its system Plasmodium berghei. In words: Antimalarial activity against liver stage form of luciferase transfected Plasmodium berghei sporozoites infected in mouse assessed as protection against parasitemia at 25 to 100 mg/kg administered via oral gavage 1 hr post infection measured at 44 hrs by bioluminescence method. Format: functional, organism-based. The method, boiled down:
as §1

The nature of series [4]: Aqueous solubility of compound at pH 6.5. It counts as physicochemical.
Series [5] has as its system Plasmodium berghei. In words: Antimalarial activity against Plasmodium berghei infected in human HepG2 cells after 44 hrs by luciferase assay. It counts as functional, cell-based. The conditions noted are these: HepG2, 44 h. A digest of the protocol:
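HepG2 cells, 75000 per well, in DMEM with 10% FBS at 37 °C, 5% CO2. 5000 Pb luciferase sporozoites from dissected mosquito salivary glands added per well for 3 h, then washed three times with PBS. Serially diluted compound added in triplicate, 44 h at 37 °C. Cells lysed, luciferase substrate added, luminescence read.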

Series [6] has as its system Plasmodium berghei. In words: Antimalarial activity against liver stage form of luciferase transfected Plasmodium berghei sporozoites infected in mouse assessed as inhibition of parasitemia at 50 mg/kg administered via oral gavage 1 hr post infection measured on day 9 by bioluminescence method relative to control. Format: functional.
Series [7] relates to Plasmodium berghei. The series can be described thus: Antimalarial activity against liver stage form of luciferase transfected Plasmodium berghei sporozoites infected in mouse assessed as inhibition of parasitemia at 50 mg/kg, sc administered 1 hr post infection measured on day 9 by bioluminescence method relative to control. It counts as functional.
The test system of series [8] is Plasmodium berghei. The series can be described thus: Antimalarial activity against liver stage form of luciferase transfected Plasmodium berghei sporozoites infected in mouse assessed as protection against parasitemia at 50 mg/kg, sc administered 1 hr post infection measured on day 6 to 13 by bioluminescence method. Format: functional, organism-based. A digest of the protocol:
as §1

Series [9] deals with Plasmodium berghei. In words: Antimalarial activity against liver stage form of luciferase transfected Plasmodium berghei sporozoites infected in mouse assessed as inhibition of parasitemia at 100 mg/kg administered via oral gavage 1 hr post infection measured on day 9 by bioluminescence method relative to control. It counts as functional.
In series [10] the test system is Plasmodium falciparum. In words: Antimalarial activity against pyrimethamine/chloroquine-resistant Plasmodium falciparum W2 infected in human type A-positive erythrocytes after 48 hrs by [3H]-hypoxanthine incorporation assay. Format: functional, cell-based. A digest of the protocol: (§2)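 Compound from 10.0 mM DMSO stock, diluted ≥1:400, then 11 concentrations in duplicate. Incubated at 37 °C under 90% N2/5% O2/5% CO2 for 48 h, then 3H-hypoxanthine added for 24 h more. CPM counted; EC50 by nonlinear regression.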

For series [11], the system named is Plasmodium berghei. The series can be described thus: Antimalarial activity against liver stage form of luciferase transfected Plasmodium berghei sporozoites infected in mouse assessed as protection against parasitemia at 100 mg/kg administered via oral gavage 1 hr post infection measured on day 30 by bioluminescence method. It counts as functional, organism-based. A digest of the protocol:
as §1

Series [12] has as its system Plasmodium berghei. In words: Antimalarial activity against liver stage form of luciferase transfected Plasmodium berghei sporozoites infected in mouse assessed as protection against parasitemia at 25 to 100 mg/kg administered via oral gavage 1 hr post infection measured on day 6 to 13 by bioluminescence method. Format: functional, organism-based. A digest of the protocol:
as §1

Series [13] deals with Plasmodium falciparum. In words: Antimalarial activity against mefloquine/chloroquine/atovaquone/pyrimethamine-resistant Plasmodium falciparum TM90-C2B infected in human type A-positive erythrocytes after 48 hrs by [3H]-hypoxanthine incorporation assay. Format: functional, cell-based. The method, boiled down:
as §2

Turning to `COC(=O)c1c[nH]c2cc(CN3CCN(c4ccccc4)CC3)ccc2c1=O`, the outcome in series [1], in series [3], in series [8], in series [11] and in series [12] was Active. For the same compound, the inhibition in vivo at 25 mg/kg in series [2] worked out at 65.3%. The solubility in [4] was not below 80 µM. For the same compound, the half-maximal effective concentration (EC50) worked out at 4.7 nM in series [5], 1.3 nM in [10] and 480 nM in series [13]. The inhibition in vivo at 50 mg/kg in series [6] is 85.1%; in series [7] it was more than 99%. In [9], the inhibition in vivo at 100 mg/kg was more than 99%.
